Data taken from ChEMBL document CHEMBL5724801, “EUbOPEN Chemogenomics Library - Multiplex” (2024).
Values joined by “and” are separate entries in the source; they are usually repeats but may differ in a detail not shown here. Identical values can stand only once.

System: Fibroblast
Experiment: Multiplex assay against human fibroblast
Type: toxicity, cell-based
Procedure, shortened: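 Values for tubulin, mitochondrial-mass and membrane-permeability phenotypes are per cents of cells with healthy nuclei. These cells were identified by CellPathfinder machine-learning gating of live cells that had been stained at seeding with Hoechst33342, BioTracker Green Microtubule Cytoskeleton Dye, MitoTracker Red and Annexin V Alexa Fluor 680 and imaged on a CQ1 microscope at 37°C and 5% CO2 after compound addition. The gating first set Hoechst high-intensity objects apart from normal cells, then split normal cells into healthy, pyknosed or fragmented nuclei, and pyknosed cells into mitotic or apoptotic.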

[1] = 12 h, 1 µM, compound concentration 1 uM
[2] = 12 h, 10 µM, compound concentration 10 uM
[3] = 24 h, 1 µM, compound concentration 1 uM
[4] = 24 h, 10 µM, compound concentration 10 uM
[5] = 48 h, 1 µM, compound concentration 1 uM
[6] = 48 h, 10 µM, compound concentration 10 uM

COc1ccc(Cl)cc1[C@]1(F)C(=O)Nc2cc(C(F)(F)F)ccc21 [FLINDOKALNER]
Population Apoptotic (%) [1]: 10.87% and 19.35% | Population Fragmented Nuclei (%) [1]: 9.6% and 5.91% | Population Healthy Nuclei (%) [1]: 64.41% and 80% | Population Hoechst High Intensity Objects (%) [1]: 0% | Population Membrane Permeable-Phenotype (%) [1]: 2.63% and 1.7% | Population Mitochondria Different-Phenotype (%) [1]: 7.02% and 9.09% | Population Mitotic Cells (%) [1]: 89.13% and 80.65% | Population Normal (%) [1]: 100% | Population Pyknosed Nuclei (%) [1]: 25.99% and 14.09% | Population Tubulin-Different-Phenotype (%) [1]: 10.53% and 15.34% | Total Cell Count [1]: 177 and 220 | Population Apoptotic (%) [2]: 10.2% and 11.76% | Population Fragmented Nuclei (%) [2]: 14.63% and 8.91% | Population Healthy Nuclei (%) [2]: 55.49% and 74.26% | Population Hoechst High Intensity Objects (%) [2]: 0% | Population Membrane Permeable-Phenotype (%) [2]: 5.49% and 4.67% | Population Mitochondria Different-Phenotype (%) [2]: 15.38% and 11.33% | Population Mitotic Cells (%) [2]: 89.8% and 88.24% | Population Normal (%) [2]: 100% | Population Pyknosed Nuclei (%) [2]: 29.88% and 16.83% | Population Tubulin-Different-Phenotype (%) [2]: 15.38% and 34.67% | Total Cell Count [2]: 164 and 202 | Population Apoptotic (%) [3]: 14.63% and 27.27% | Population Fragmented Nuclei (%) [3]: 10.29% and 4.91% | Population Healthy Nuclei (%) [3]: 69.61% and 85.27% | Population Hoechst High Intensity Objects (%) [3]: 0% | Population Membrane Permeable-Phenotype (%) [3]: 3.52% and 2.09% | Population Mitochondria Different-Phenotype (%) [3]: 5.63% and 5.76% | Population Mitotic Cells (%) [3]: 85.37% and 72.73% | Population Normal (%) [3]: 100% | Population Pyknosed Nuclei (%) [3]: 20.1% and 9.82% | Population Tubulin-Different-Phenotype (%) [3]: 19.72% and 10.99% | Total Cell Count [3]: 204 and 224 | Population Apoptotic (%) [4]: 4.65% and 14.29% | Population Fragmented Nuclei (%) [4]: 9.94% and 5.1% | Population Healthy Nuclei (%) [4]: 64.91% and 84.18% | Population Hoechst High Intensity Objects (%) [4]: 0% | Population Membrane Permeable-Phenotype (%) [4]: 3.6% and 3.03% | Population Mitochondria Different-Phenotype (%) [4]: 12.61% and 10.3% | Population Mitotic Cells (%) [4]: 95.35% and 85.71% | Population Normal (%) [4]: 100% | Population Pyknosed Nuclei (%) [4]: 25.15% and 10.71% | Population Tubulin-Different-Phenotype (%) [4]: 27.93% and 29.09% | Total Cell Count [4]: 171 and 196 | Population Apoptotic (%) [5]: 33.33% and 18.18% | Population Fragmented Nuclei (%) [5]: 9.22% and 7.42% | Population Healthy Nuclei (%) [5]: 83.87% and 87.77% | Population Hoechst High Intensity Objects (%) [5]: 0% | Population Membrane Permeable-Phenotype (%) [5]: 2.2% and 1% | Population Mitotic Cells (%) [5]: 66.67% and 81.82% | Population Normal (%) [5]: 100% | Population Pyknosed Nuclei (%) [5]: 6.91% and 4.8% | Population Tubulin-Different-Phenotype (%) [5]: 12.09% and 14.43% | Total Cell Count [5]: 217 and 229 | Population Apoptotic (%) [6]: 22.22% and 18.18% | Population Healthy Nuclei (%) [6]: 74.18% and 91.26% | Population Hoechst High Intensity Objects (%) [6]: 0% | Population Membrane Permeable-Phenotype (%) [6]: 2.96% and 5.32% | Population Mitochondria Different-Phenotype (%) [6]: 14.81% and 5.32% | Population Mitotic Cells (%) [6]: 77.78% and 81.82% | Population Normal (%) [6]: 100% | Population Pyknosed Nuclei (%) [6]: 9.89% and 5.34% | Population Tubulin-Different-Phenotype (%) [6]: 14.81% and 30.32% | Total Cell Count [6]: 182 and 206

CN(C)Cc1cccc(NC(=C2C(=O)Nc3cc(C(N)=O)ccc32)c2ccccc2)c1
Population Apoptotic (%) [1]: 0% and 16.22% | Population Fragmented Nuclei (%) [1]: 12% and 11.4% | Population Healthy Nuclei (%) [1]: 66.67% and 69.43% | Population Hoechst High Intensity Objects (%) [1]: 0% | Population Membrane Permeable-Phenotype (%) [1]: 4% and 2.99% | Population Mitochondria Different-Phenotype (%) [1]: 10% and 8.21% | Population Mitotic Cells (%) [1]: 100% and 83.78% | Population Normal (%) [1]: 100% | Population Pyknosed Nuclei (%) [1]: 21.33% and 19.17% | Population Tubulin-Different-Phenotype (%) [1]: 20% and 13.43% | Total Cell Count [1]: 150 and 193 | Population Apoptotic (%) [2]: 29.55% and 27.03% | Population Healthy Nuclei (%) [2]: 68.3% and 82.06% | Population Hoechst High Intensity Objects (%) [2]: 0% | Population Membrane Permeable-Phenotype (%) [2]: 9.39% and 4.65% | Population Mitochondria Different-Phenotype (%) [2]: 16.57% and 13.49% | Population Mitotic Cells (%) [2]: 70.45% and 72.97% | Population Normal (%) [2]: 100% | Population Pyknosed Nuclei (%) [2]: 16.6% and 14.12% | Population Tubulin-Different-Phenotype (%) [2]: 48.62% and 53.95% | Total Cell Count [2]: 265 and 262 | Population Apoptotic (%) [3]: 23.81% and 25% | Population Fragmented Nuclei (%) [3]: 7.65% and 8.11% | Population Healthy Nuclei (%) [3]: 80% and 81.08% | Population Hoechst High Intensity Objects (%) [3]: 0% | Population Membrane Permeable-Phenotype (%) [3]: 4.41% and 2% | Population Mitochondria Different-Phenotype (%) [3]: 5.15% and 6.67% | Population Mitotic Cells (%) [3]: 76.19% and 75% | Population Normal (%) [3]: 100% | Population Pyknosed Nuclei (%) [3]: 12.35% and 10.81% | Population Tubulin-Different-Phenotype (%) [3]: 8.82% and 14.67% | Total Cell Count [3]: 170 and 185 | Population Apoptotic (%) [4]: 16.28% and 31.25% | Population Fragmented Nuclei (%) [4]: 12.59% and 7.12% | Population Healthy Nuclei (%) [4]: 71.94% and 80.9% | Population Hoechst High Intensity Objects (%) [4]: 0% | Population Membrane Permeable-Phenotype (%) [4]: 5.5% and 3.24% | Population Mitochondria Different-Phenotype (%) [4]: 9% and 14.35% | Population Mitotic Cells (%) [4]: 83.72% and 68.75% | Population Normal (%) [4]: 100% | Population Pyknosed Nuclei (%) [4]: 15.47% and 11.99% | Population Tubulin-Different-Phenotype (%) [4]: 48.5% and 61.11% | Total Cell Count [4]: 278 and 267 | Population Apoptotic (%) [5]: 40% and 44.44% | Population Fragmented Nuclei (%) [5]: 11.24% and 9.23% | Population Healthy Nuclei (%) [5]: 83.15% and 76.92% | Population Hoechst High Intensity Objects (%) [5]: 0% | Population Membrane Permeable-Phenotype (%) [5]: 1.35% and 5.33% | Population Mitotic Cells (%) [5]: 60% and 55.56% | Population Normal (%) [5]: 100% | Population Pyknosed Nuclei (%) [5]: 5.62% and 13.85% | Population Tubulin-Different-Phenotype (%) [5]: 8.11% and 15.33% | Total Cell Count [5]: 178 and 195 | Population Apoptotic (%) [6]: 47.37% and 60% | Population Healthy Nuclei (%) [6]: 76.72% and 86.82% | Population Hoechst High Intensity Objects (%) [6]: 0% | Population Membrane Permeable-Phenotype (%) [6]: 5.06% and 5.36% | Population Mitochondria Different-Phenotype (%) [6]: 6.23% and 7.14% | Population Mitotic Cells (%) [6]: 52.63% and 40% | Population Normal (%) [6]: 100% | Population Pyknosed Nuclei (%) [6]: 5.67% and 7.75% | Population Tubulin-Different-Phenotype (%) [6]: 40.86% and 67.41% | Total Cell Count [6]: 335 and 258
